Active and inactive are the calls of the source. No cut-off for these calls is given here.
How the values were obtained:
[1] = system: Influenza A virus; test: Antiviral activity against Influenza A virus (A/WSN/33) infected in MDCK cells assessed as reduction in virus-induced cytopathic effect after 72 hrs by crystal violet-staining based assay; type: functional, organism-based; conditions: A/WSN/1933(H1N1)
In short: (§1)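 Cells seeded at 2 × 10^4/well in E10 (DMEM, 10% FBS), 16–24 h at 37 °C/5% CO2, washed with DPBS, then infected at nine-fold TCID50 with or without serial compound concentrations. Influenza is run in MDCK and enterovirus/rhinovirus in RD. Incubated 72 h, fixed in 4% paraformaldehyde, stained with 0.1% crystal violet, and read for cell density. EC50 = 50% CPE inhibition by Reed–Muench; mean ± S.D. of at least three runs.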

[2] = Cytotoxicity against MDCK cells assessed as cell death after 72 hrs by MTT assay; type: cell-based, Canis lupus familiaris; conditions: dog
In short: (§2)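 MDCK or RD cells at 2 × 10^4/well in E10, overnight at 37 °C/5% CO2, DPBS wash, then exposed to graded compound concentrations for 72 h. MTT added for 3 h, formazan dissolved in DMSO, absorbance read at 570 nm. CC50 (50% cell death) by Reed–Muench.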

[3] = Selectivity ratio of CC50 for MDCK cells to EC50 for Influenza A virus (A/WSN/33); type: toxicity; conditions: dog, read-out: Ratio CC50/EC50
In short: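 SI is calculated as CC50 (MDCK, 72 h MTT) divided by EC50 (72 h crystal-violet CPE assay in MDCK).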

[4] = Cytotoxicity against human RD cells assessed as cell death after 72 hrs by MTT assay; type: cell-based; in short: as §2
[5] = system: Influenza A virus; test: Antiviral activity against Influenza A virus A/TW/3446/02 (H3N2) infected in MDCK cells after 72 hrs by crystal violet-staining based assay; type: functional, organism-based; in short: as §1
[6] = system: Influenza A virus; test: Antiviral activity against pandemic Influenza A virus A/TW/2235/09 (H1N1) SO4 infected in MDCK cells after 72 hrs by crystal violet-staining based assay; type: functional, organism-based; conditions: A/TW/2235/09 (H1N1) SO4, MDCK; in short: as §1
[7] = Selectivity ratio of CC50 for MDCK cells to EC50 for pandemic Influenza A virus A/TW/2235/09 (H1N1) SO4; type: toxicity; conditions: dog, read-out: Ratio CC50/EC50
In short: (§3)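 MDCK cells (2 × 10^4/well, E10, 16–24 h) infected at nine-fold TCID50 with compound for 72 h, 37 °C, 5% CO2. Cells were fixed in 4% paraformaldehyde and stained with crystal violet; EC50 is from Reed–Muench. For CC50, cells had compound alone for 72 h, then MTT 3 h, DMSO, A570, Reed–Muench. SI = CC50/EC50; three independent experiments.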

[8] = Selectivity ratio of CC50 for MDCK cells to EC50 for Influenza A virus A/TW/3446/02 (H3N2); type: toxicity; conditions: dog, read-out: Ratio CC50/EC50; in short: as §3
[9] = system: Enterovirus A71; test: Antiviral activity against Enterovirus A71 TW/4643/1998 infected in human RD cells after 72 hrs by crystal violet-staining based assay; type: functional, organism-based; conditions: Enterovirus A, TW/4643/1998, RD; in short: as §1
[10] = system: enterovirus D68; test: Antiviral activity against Enterovirus D68 TW/2795/2014 clade B3 infected in human RD cells after 72 hrs by crystal violet-staining based assay; type: functional, organism-based; conditions: Enterovirus D, TW/2795/2014 clade B3, RD; in short: as §1
[11] = Selectivity ratio of CC50 for human RD cells to EC50 for Enterovirus A71 TW/4643/1998; type: toxicity; conditions: read-out: Ratio CC50/EC50
In short: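 RD cells (2 × 10^4/well, DMEM 10% FBS, 16–24 h) infected with enterovirus at nine-fold TCID50 with compound, 72 h, 37 °C, 5% CO2. Cells were fixed in 4% paraformaldehyde, stained with 0.1% crystal violet, and EC50 taken by Reed–Muench. CC50 came from 72 h exposure of uninfected RD cells, MTT 3 h, A570, Reed–Muench. SI = CC50/EC50; three independent experiments.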

[12] = system: Enterovirus; test: Antiviral activity against Rhinovirus 71803 infected in human RD cells after 72 hrs by crystal violet-staining based assay; type: functional, organism-based; conditions: Enterovirus, 71803, RD; in short: as §1
[13] = system: Enterovirus; test: Antiviral activity against Rhinovirus 71903 infected in human RD cells after 72 hrs by crystal violet-staining based assay; type: functional, organism-based; conditions: Enterovirus, 71903, RD; in short: as §1
[14] = molecular target: Hemagglutinin (Influenza A virus) (UniProt B4URE7); test: Inhibition Influenza A virus (A/WSN/33) HA infected in guinea pig RBC assessed as reduction in hemagglutination at serial dilution from 50 uM after 1 hr by HAI assay; conditions: Influenza A virus (A/WSN/1933(H1N1))
Hemagglutinin (Influenza A virus), sequence (B4URE7 as listed by the source): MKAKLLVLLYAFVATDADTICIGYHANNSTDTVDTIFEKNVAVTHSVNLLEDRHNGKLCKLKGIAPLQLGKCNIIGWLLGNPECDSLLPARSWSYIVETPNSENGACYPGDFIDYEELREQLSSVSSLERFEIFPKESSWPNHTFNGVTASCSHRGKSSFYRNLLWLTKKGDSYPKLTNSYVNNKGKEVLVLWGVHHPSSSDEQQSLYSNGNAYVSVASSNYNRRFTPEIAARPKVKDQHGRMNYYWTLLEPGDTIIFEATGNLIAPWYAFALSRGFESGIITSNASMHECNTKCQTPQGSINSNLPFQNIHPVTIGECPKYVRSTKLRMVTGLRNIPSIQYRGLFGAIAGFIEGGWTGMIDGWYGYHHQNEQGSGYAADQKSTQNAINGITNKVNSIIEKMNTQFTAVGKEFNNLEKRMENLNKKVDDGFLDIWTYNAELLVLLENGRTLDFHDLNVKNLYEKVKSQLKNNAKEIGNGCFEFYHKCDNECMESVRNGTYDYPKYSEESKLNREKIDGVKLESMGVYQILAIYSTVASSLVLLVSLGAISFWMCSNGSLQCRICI
In short: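 Virus titrated on 0.5% guinea pig RBCs to define 1 HA unit; 4 HA units used. Compound two-fold serially diluted from 50 µM and mixed with virus for 30 min at room temperature, or tested without virus for direct agglutination. 0.5% RBCs then added and agglutination scored after 1 h. DMSO/RBC-only and virus-only controls included.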

[15] = system: Influenza A virus; test: Antiviral activity against Influenza A virus (A/WSN/33) infected in MDCK cells at 1 uM added at -1 hrs to 9 hrs post infection and measured after 9 hrs by plaque assay; type: functional, organism-based; conditions: A/WSN/1933(H1N1)
In short: (§4)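 MDCK monolayers exposed to compound (1 or 10 μM) over windows of −3, −1, 0, 3 or 6 to 9 h pi. A/WSN/33 adsorbed at MOI 0.1 from −1 to 0 h, then removed with a PBS wash. Supernatant taken at 9 h pi and titred by plaque assay, normalised to virus-only (100%). Average of three independent experiments.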

[16] = system: MDCK; test: Inhibition of CRM1 in MDCK cells infected with Influenza A virus (A/WSN/33) assessed as reduction in CRM1-mediated viral protein nuclear export by measuring reduction in NP protein distribution to cytoplasm at 1 uM measured after 9 hrs post infection by IF-staining based microscopy; type: cell-based; conditions: Canis lupus familiaris
In short: (§5)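 MDCK cells grown on coverslips (2 × 10^5/well, 16 h), infected at MOI 0.1 for 1 h, washed, then kept in E0 with test compound (1 or 10 μM) or LMB 10 nM; DMSO 0.05% as mock. Fixed at 9 h pi in 4% paraformaldehyde and immunostained for M1, NP, NS2 or PA (1:50), with Hoechst nuclear stain. Viewed by confocal microscopy at 63×. NP nuclear/cytoplasmic intensity ratio quantified; three independent experiments.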

[17] = system: Influenza A virus; test: Inhibition of viral protein sub-cellular distribution in Influenza A virus (A/WSN/33) infected in MDCK cells assessed as reduction in M1 protein distribution to cytoplasm at 1 uM measured after 9 hrs post infection by IF-staining based microscopy; type: functional, organism-based; conditions: A/WSN/1933(H1N1); in short: as §5
[18] = system: Influenza A virus; test: Antiviral activity against Influenza A virus (A/WSN/33) infected in MDCK cells at 1 uM added at 3 hrs to 9 hrs post infection and measured after 9 hrs by plaque assay; type: functional, organism-based; conditions: A/WSN/1933(H1N1); in short: as §4
[19] = system: Influenza A virus; test: Antiviral activity against Influenza A virus (A/WSN/33) infected in MDCK cells assessed as reduction in NP protein distribution to cytoplasm at 10 nM measured after 9 hrs post infection by IF-staining based microscopy; type: functional, organism-based; conditions: A/WSN/1933(H1N1); in short: as §5
[20] = system: Influenza A virus; test: Antiviral activity against Influenza A virus (A/WSN/33) infected in MDCK cells assessed as reduction in NS2 protein distribution to cytoplasm at 10 nM measured after 9 hrs post infection by IF-staining based microscopy; type: functional, organism-based; conditions: A/WSN/1933(H1N1); in short: as §5
[21] = system: Influenza A virus; test: Antiviral activity against Influenza A virus (A/WSN/33) infected in MDCK cells assessed as reduction in PA protein distribution to cytoplasm at 10 nM measured after 9 hrs post infection by IF-staining based microscopy; type: functional, organism-based; conditions: A/WSN/1933(H1N1); in short: as §5
[22] = system: Influenza A virus; test: Antiviral activity against Influenza A virus (A/WSN/33) infected in MDCK cells assessed as reduction in M1 protein distribution to cytoplasm at 10 nM measured after 9 hrs post infection by IF-staining based microscopy; type: functional, organism-based; conditions: A/WSN/1933(H1N1); in short: as §5
[23] = system: Influenza A virus; test: Inhibition of viral protein sub-cellular distribution in Influenza A virus (A/WSN/33) infected in MDCK cells assessed as reduction in NS2 protein distribution to cytoplasm at 10 nM measured after 9 hrs post infection by IF-staining based microscopy; type: functional, organism-based; conditions: A/WSN/1933(H1N1); in short: as §5
[24] = system: Influenza A virus; test: Inhibition of viral protein sub-cellular distribution in Influenza A virus (A/WSN/33) infected in MDCK cells assessed as reduction in PA protein distribution to cytoplasm at 10 nM measured after 9 hrs post infection by IF-staining based microscopy; type: functional, organism-based; conditions: A/WSN/1933(H1N1); in short: as §5
[25] = system: Influenza A virus; test: Inhibition of viral protein sub-cellular distribution in Influenza A virus (A/WSN/33) infected in MDCK cells assessed as reduction in M1 protein distribution to cytoplasm at 10 nM measured after 9 hrs post infection by IF-staining based microscopy; type: functional, organism-based; conditions: A/WSN/1933(H1N1); in short: as §5
[26] = system: MDCK; test: Inhibition of CRM1 in MDCK cells infected with Influenza A virus (A/WSN/33) assessed as reduction in CRM1-mediated viral protein nuclear export by measuring reduction in NP protein distribution to cytoplasm at 10 nM measured after 9 hrs post infection by IF-staining based microscopy; type: cell-based; conditions: Canis lupus familiaris; in short: as §5

Row | SMILES | EC50 [1] [µM] | CC50 at 72 h [2] [µM] | selectivity ratio [3] | further results
1 | C=C(CC(=O)Nc1ccc(Br)cc1Br)C(=O)Nc1ccc(Br)cc1Br | 41.6 | > 110 | > 2 | 
2 | C=C(CC(=O)Nc1ccc(F)cc1F)C(=O)O | > 50 | > 110 |  | 
3 | C=C(CC(=O)Nc1ccc(F)cc1Br)C(=O)Nc1ccc(F)cc1Br | 2.59 | > 110 | > 42 | 
4 | C=C(CC(=O)Nc1ccccc1C(F)(F)F)C(=O)Nc1ccccc1C(F)(F)F | > 50 | > 110 |  | 
5 | C=C(CC(=O)NCc1ccc(F)cc1F)C(=O)NCc1ccc(F)cc1F | > 50 | > 110 |  | 
6 | C=C(CC(=O)Nc1ccc(OC)cc1F)C(=O)Nc1ccc(OC)cc1F | 31 | > 110 | > 3 | 
7 | O=C(/C=C\n1cnc(-c2cc(C(F)(F)F)cc(C(F)(F)F)c2)n1)NNc1ccccn1 [VERDINEXOR] | 3.28 | 31.8 | 9.69 | 
8 | C=C(CC(=O)Nc1ccc(Cl)cc1F)C(=O)O | > 50 | > 110 |  | 
9 | C=C(CC(=O)Nc1cc(F)ccc1C(F)(F)F)C(=O)O | > 50 | > 110 |  | 
10 | C=C(CC(=O)Nc1ccc(C(F)(F)F)cc1F)C(=O)Nc1ccc(C(F)(F)F)cc1F | 0.14 | > 110 | > 785 | CC50 at 72 h [4]: 9.31 µM; EC50 [5]: 0.96 µM; EC50 [6]: 1.62 µM; selectivity ratio [7]: > 67; selectivity ratio [8]: > 114; EC50 [9]: 6.69 µM; EC50 [10]: > 50 µM; selectivity ratio [11]: 1; EC50 [12]: > 50 µM; EC50 [13]: > 50 µM; inhibition [14]: inactive; Activity [15]: Active; inhibition [16]: Active; inhibition [17]: inactive; Activity [18]: Active
11 | CCC(=C/[C@H](C)C/C=C/C(C)=C/[C@@H](C)C(=O)[C@@H](C)[C@H](O)[C@@H](C)C/C(C)=C/C(=O)O)/C=C/[C@@H]1OC(=O)C=C[C@@H]1C [LEPTOMYCIN B] | 0.18 | > 0.88 | > 4 | Activity [19]: Active; Activity [20]: inactive; Activity [21]: inactive; Activity [22]: inactive; inhibition [23]: inactive; inhibition [24]: inactive; inhibition [25]: inactive; inhibition [26]: Active
12 | C=C(CC(=O)Nc1cc(F)ccc1F)C(=O)O | > 50 | > 110 |  | 
13 | C=C(CC(=O)Nc1cc(OC)ccc1F)C(=O)Nc1cc(OC)ccc1F | 0.48 | > 110 | > 229 | 
14 | C=C(CC(=O)Nc1cc(Cl)ccc1F)C(=O)Nc1cc(Cl)ccc1F | 0.18 | 19.9 | 111 | 
15 | C=C(CC(=O)Nc1ccc(C(F)(F)F)cc1F)C(=O)O | > 50 | > 110 |  | 
16 | C=C(CC(=O)Nc1cc(C(F)(F)F)ccc1F)C(=O)Nc1cc(C(F)(F)F)ccc1F | 0.11 | 15 | 136 | 
17 | C=C(CC(=O)Nc1ccc(F)cc1C(F)(F)F)C(=O)O | > 50 | > 110 |  | 
18 | C=C(CC(=O)Nc1cc(F)ccc1F)C(=O)Nc1cc(F)ccc1F | 1.26 | 32.8 | 26 | 
19 | C=C(CC(=O)NCc1cc(F)ccc1F)C(=O)NCc1cc(F)ccc1F | > 50 | > 110 |  | 
20 | C=C(CC(=O)Nc1ccccc1C(F)(F)F)C(=O)O | > 50 | > 110 |  | 
21 | C=C(CC(=O)Nc1ccc(Cl)cc1F)C(=O)Nc1ccc(Cl)cc1F | 0.67 | > 110 | > 164 | 
22 | C=C(CC(=O)Nc1cc(Cl)ccc1F)C(=O)O | > 50 | > 110 |  | 
23 | C=C(CC(=O)Nc1cc(C(F)(F)F)ccc1F)C(=O)O | > 50 | > 110 |  | 
24 | C=C(CC(=O)Nc1cccc(C(F)(F)F)c1)C(=O)O | > 50 | > 110 |  | 
25 | C=C(CC(=O)Nc1ccc(F)cc1C(F)(F)F)C(=O)Nc1ccc(F)cc1C(F)(F)F | > 50 | > 110 |  | 
26 | C=C(CC(=O)Nc1ccc(Br)cc1F)C(=O)Nc1ccc(Br)cc1F | 0.99 | > 110 | > 111 | 
